SENP6 inh: SENP6 protease inhibition; Q9GZR1; inhibition, % at 10 µM; 1.8% of 330,000 active; Recombinant SENP6 catalytic domain, aminoluciferin luminescence;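 active = inhibition above about 50% at the single tested dose, limit read from the data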;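 note: plate controls were DMSO wells with enzyme for no effect and DMSO wells lacking enzyme for full effect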
SENP7 block: inhibitors of human SENP7 protease; 1.5% of 330,000 active; inhibition, % at 5 µM; recombinant SENP7, Z-RLRGG-aminoluciferin luminescence, 40 min;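 active = inhibition above about 50% at the single test dose, limit read from the data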;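 note: plate controls were DMSO with enzyme for no effect and no enzyme buffer wells for full effect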
SENP8 block-1: inhibitors of human SENP8 protease. 0.64% of 360,000 active. recombinant SENP8, Nedd8 substrate fluorescence. inhibition, % at 20 µM; in the data active = inhibition mostly above about 40%, no sharp cut-off; inactive = mostly below about 27%
Target sequence (Q96LD8 whole entry, looked up): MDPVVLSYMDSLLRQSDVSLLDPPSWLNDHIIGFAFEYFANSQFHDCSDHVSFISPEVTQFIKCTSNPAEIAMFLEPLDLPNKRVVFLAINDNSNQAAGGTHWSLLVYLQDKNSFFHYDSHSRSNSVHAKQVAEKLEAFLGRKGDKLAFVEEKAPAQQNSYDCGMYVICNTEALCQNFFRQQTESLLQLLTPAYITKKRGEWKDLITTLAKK
SENP8 block-2: inhibitors of human SENP8 protease. Q96LD8. AID 2540. purified SENP8, Z-RLRGG-aminoluciferin cleavage, luminescence. 1.2% of 330,000 active. inhibition, % at 10 µM; in the data active = inhibition above about 50%
SENP1 FRET inh: SENP1 (human) catalytic domain inhibition | recombinant SENP1 catalytic domain, CyPet-SUMO1-YPet FRET cleavage | inhibition, % at 10 µM | 0.21% of 360,000 active | AID 624204;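 active = inhibition at least 30% at 10 µM, raw YFP signal under a set limit, fluorescence ratio 0.5 to 1.5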;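 note: 0% = enzyme with DMSO and 100% = no enzyme wells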
Target sequence (Q9P0U3 419-644 limits assumed): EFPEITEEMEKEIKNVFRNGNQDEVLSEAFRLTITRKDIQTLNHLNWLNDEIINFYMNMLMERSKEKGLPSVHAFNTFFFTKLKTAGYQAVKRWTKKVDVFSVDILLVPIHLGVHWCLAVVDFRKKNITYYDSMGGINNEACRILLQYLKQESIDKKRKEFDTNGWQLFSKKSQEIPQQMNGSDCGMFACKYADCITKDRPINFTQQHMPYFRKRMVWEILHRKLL
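Material: hSENP1 catalytic domain, recombinant; medium: Tris pH 8 with BME, BSA, NP40 and catalase; compound: single concentration of 10 µM compound, 0.5% DMSO final; technique: FRET read of cyan and yellow fluorescence; timing: 50 min enzyme reaction, room temperature, light-protected; reagent: SFCypet-SUMO1-SFYpet substrate at 25 nM; control set: no-enzyme low, enzyme-DMSO high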
SENP8 conf: confirmation of human SENP8 protease inhibitors; shares compounds with SENP7 block; Recombinant SENP8, Z-RLRGG-aminoluciferin luminescence, 60 min; inhibition, % at 12.5 µM; 40% of 6,200 active; AID 488912;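 active = mean inhibition across replicates above about 50%, limit read from the data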
SENP6 confirm: confirmation of human SENP6 protease inhibitors. shares compounds with SENP7 block. recombinant SENP6, Z-RLRGG-aminoluciferin luminescence. inhibition, % at 12.5 µM. 58% of 6,200 active
SENP7 confirm: human SENP7 inhibition, confirmed | shares compounds with SENP7 block | recombinant SENP7, Z-RLRGG-aminoluciferin luminescence, 40 min | inhibition, % at 12.5 µM | 69% of 6,200 active | AID 488917
Casp3 SENP sel: caspase-3 inhibition (SENP selectivity assay) | 60% of 6,200 active | inhibition, % at 12.5 µM | shares compounds with SENP7 block | purified caspase-3, Z-DEVD-aminoluciferin luminescence, 60 min;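 active = mean inhibition above about 50%, limit read from the data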;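 note: plate controls were enzyme with DMSO for no effect and wells without caspase-3 for full effect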
Target sequence (P42574 28-227 limits assumed): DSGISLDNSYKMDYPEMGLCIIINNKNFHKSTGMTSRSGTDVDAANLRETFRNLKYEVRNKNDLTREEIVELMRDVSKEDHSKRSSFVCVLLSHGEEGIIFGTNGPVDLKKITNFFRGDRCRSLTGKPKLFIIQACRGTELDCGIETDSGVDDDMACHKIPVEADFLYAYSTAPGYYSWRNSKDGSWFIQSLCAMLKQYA
Luc interf: interferes with luciferase luminescence in SENP counter-screen; shares compounds with SENP7 block; Pre-incubated SENP8/Z-RLRGG-aminoluciferin, luciferase luminescence interference; inhibition, % at 12.5 µM; 39% of 6,200 active;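 active = mean inhibition above about 50% when retested at one dose, limit read from the data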;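 note: plate controls were DMSO wells with completed reaction for no effect and substrate without enzyme for full effect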
Starred values were filed as active, the others as inactive; i = inactive; . = no result given. An excerpt weighted towards active compounds, which were near 2.5% of everything screened.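 Rule for the calls, unless noted: active = mean inhibition above about 50% in the one-dose retest (limit read from the data); inactive = the rest.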

SMILES | SENP6 inh | SENP7 block | SENP8 block-1 | SENP8 block-2 | SENP1 FRET inh | SENP8 conf | SENP6 confirm | SENP7 confirm | Casp3 SENP sel | Luc interf
O=C(O)c1cccc(NC(=O)c2cccc(NC(=O)C3CCCO3)c2)c1 (stereo unspecified) | 63* | -15 | 14 | 55* | 0 | 74* | 72* | 90* | 69* | 54*
COc1ccc(NCc2ccc3c(c2)OCO3)cc1Cl | 11 | 1 | 10 | -3 | 0 | . | . | . | . | .
Cc1cc(C=C2C(=O)c3ccccc3C2=O)c(C)n1-c1ccc(C(=O)O)cc1 | -5 | 1 | -15 | -2 | -25 | . | . | . | . | .
COc1c(Cl)cccc1-c1cn2ccc(C)cc2n1 | 90* | 94* | -367 | 84* | -2 | 90* | 91* | 100* | 90* | 30
Cc1ccnc(NC(=O)c2cccs2)c1 | 54* | 57* | 14 | 38 | -3 | 51* | 51* | 84* | 86* | 62*
NS(=O)(=O)c1ccc(N/N=C/c2ccc(C(=O)O)cc2)c([N+](=O)[O-])c1 | -5 | -2 | 29 | 1 | 2 | . | . | . | . | .
COc1cccc(/C=N/NC(=O)CNC(=O)/C=C\c2ccccc2)c1O | 9 | 14 | -72 | 10 | -3 | . | . | . | . | .
Cc1ccccc1-c1nnc(-c2ccc(Br)cc2)o1 | 75* | 67* | 2 | 33 | 1 | 14 | 13 | 22 | 30 | 7
O=C(N/N=C/c1ccccc1Cl)c1cccc(F)c1 | 69* | 72* | 15 | 53* | 3 | 4 | 70* | 92* | 76* | 68*
CC(=O)Nc1cccc(N)c1 | 2 | 4 | -4 | 10 | -2 | . | . | . | . | .
Cc1ccsc1C(=O)OCC(=O)c1ccc(OC(F)F)cc1 | 95* | 97* | 15 | 94* | 2 | 69* | 91* | 102* | 92* | 29
Oc1ccc(Cl)cc1/C=C/c1ccc2cccc(O)c2n1 | 30 | -9 | -73 | -9 | 75 | . | . | . | . | .
CC(C)Cc1csc(NC(=O)c2ccc(Br)cc2)c1C(=O)O | 94* | -5 | 7 | 88* | 2 | 92* | 94* | 92* | 80* | 58*
Cc1cccc(NC(=O)c2cc(-c3ccc(C)c(C)c3O)n[nH]2)c1 | 40 | 86* | 31 | 20 | 0 | 8 | 15 | 95* | 59* | 54*
O=C(Nc1ccc2c(c1)OCCO2)c1ccc(Cl)cc1Cl | 71* | 67* | 6 | 49 | 0 | 70* | 66* | 87* | 70* | 65*
CC1=NN(c2ccccc2)C(=O)/C1=C\c1ccc(Br)s1 | 20 | 44 | 17 | 2 | 1 | . | . | . | . | .
CC(C)c1ccc(C2NC(=S)NC3=C2C(=O)CC(C)(C)C3)cc1 (stereo unspecified) | -19 | 3 | 8 | -1 | -1 | . | . | . | . | .
CN1C(=O)/C(=C/c2ccc(C(=O)Nc3ccc(O)cc3C(=O)O)cc2)SC1=S | 93* | 60* | 26 | 96* | 5 | 62* | 97* | 70* | 98* | 29
O=C(Nc1cccc([N+](=O)[O-])c1)c1ccc2ccccc2c1O | 90* | 92* | 5 | 92* | 3 | -4 | 30 | 28 | 27 | 0
COc1cccc2oc3ccc(C#Cc4ccccn4)cc3c(=O)c12 | 100* | 100* | i | 94* | -6 | 73* | 90* | 100* | 91* | 75*
Cc1csc(NC(=O)c2sccc2C)n1 | 95* | 96* | -11 | 91* | 2 | 95* | 95* | 101* | 98* | 94*
c1ccc(NC2=Nc3ccccc3CS2)cc1 | 82* | 78* | 31 | 51* | 0 | 28 | 63* | 90* | 69* | 20
C/C(=N\Nc1ccc([N+](=O)[O-])cc1)c1ccco1 | 74* | 70* | -20 | 58* | -20 | 27 | 51* | 84* | 46 | 16
O=C(Nc1nccs1)c1ccc2ccccc2n1 | 69* | 70* | 0 | 53* | -4 | 64* | 64* | 90* | 80* | 63*
O=C(CSC(=S)N1CCCCC1)c1ccccc1 | 74* | 74* | 14 | 63* | 0 | -5 | 63* | 90* | 73* | 67*
SMILES | SENP6 inh | SENP7 block | SENP8 block-1 | SENP8 block-2 | SENP1 FRET inh | SENP8 conf | SENP6 confirm | SENP7 confirm | Casp3 SENP sel | Luc interf
NNC(=S)Nc1c(F)cc(F)cc1Br | -3 | 3 | 31 | 0 | 5 | . | . | . | . | .
O=C(Oc1ccc2ccccc2c1Cl)N1CCCCCC1 | 76* | 53* | 20 | 54* | 0 | 71* | 70* | 87* | 45 | 37
O=[N+]([O-])c1cccc(/C=C/c2nc[nH]c2[N+](=O)[O-])c1 | 70* | 25 | 18 | 57* | 3 | 18 | 15 | 16 | 49 | 3
CCOc1ccccc1OCCC(=O)Nc1ccc2c(c1)OCO2 | -20 | -3 | 3 | -5 | -5 | . | . | . | . | .
CC(C)(C)C(=O)CSc1ccc(S(=O)(=O)N2CCN(Cc3ccccc3)CC2)cn1 | -11 | 7 | 10 | -7 | 0 | . | . | . | . | .
C=CCOC(=O)c1sc(NC(=O)c2ccco2)nc1C | 49 | 56* | -43 | 15 | 0 | 12 | 16 | 18 | 31 | 5
CC(=O)Oc1ccc2oc(/C=C/N(C)C)c([N+](=O)[O-])c2c1 | 9 | -2 | 38 | 1 | -1 | . | . | . | . | .
O=C(Nc1ccc(Cl)cc1)Nc1ccc(S(=O)(=O)Nc2ncccn2)cc1 | 12 | -5 | 6 | 8 | 1 | . | . | . | . | .
CC(=O)N(c1ccc(C)cc1)c1nc(C)cc(C)c1C#N | -17 | 2 | 16 | 0 | 1 | . | . | . | . | .
Cc1c(Cl)cccc1N(CC(=O)NC1CCCCC1)S(C)(=O)=O | -34 | -1 | 6 | -12 | 3 | . | . | . | . | .
COc1cccc2c1Oc1ncccc1N(C(=O)CCC(=O)NCc1ccccc1F)C2 | 4 | -7 | 3 | 2 | 1 | . | . | . | . | .
CC1(C(=O)NS(=O)(=O)c2cccc(Cl)c2)CCN1C(=O)C1CCCCC1 (stereo unspecified) | . | . | 2 | . | 3 | . | . | . | . | .
c1ccc(C2=Nc3ccccc3OC2)cc1 | -21 | -10 | -108 | -9 | 24 | . | . | . | . | .
O=c1[nH]c(N/N=C\c2ccc(F)cc2)nc2ccccc12 | -23 | -8 | -293 | 0 | -142 | . | . | . | . | .

Screening results deposited in PubChem BioAssay by Sanford-Burnham Center for Chemical Genomics.
